Among the data in ChEMBL document CHEMBL2016504, “New saccharin derivatives as tyrosinase inhibitors” (Bioorg Med Chem, 2012) are IC50, Ki and Kic values, retold here.

Each structure is given as a SMILES string.

Biological target in one assay: not listed separately
Briefly: Inhibition of desert banana tyrosinase using p-cresol as substrate. Set-up: species or system Musa acuminata.
`O=S(O)S(=O)(=O)O` [SODIUM METABISULFITE] returned a half-inhibitory concentration (IC50) of 65 µM.
Still for that read-out and setting: as for `O[C@@H](CS)[C@@H](O)CS` (relative stereo) [DITHIOTHREITOL], the figure is 63 µM.
`O=C1O[C@H]([C@@H](O)CO)C(O)=C1O` [ASCORBIC ACID] returned an IC50 of 437 µM and a Ki of 530 µM.
`N[C@@H](CS)C(=O)O` [CYSTEINE] came in with an IC50 of 322 µM.

The test system of a further assay is Musa x paradisiaca. Briefly: Competitive inhibition of banana tyrosinase using catechol as substrate by Lineweaver-Burk plot analysis. In outline:
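Banana PPO was partially purified: ammonium sulfate to 80% saturation, dialysis in 5 mM phosphate, then a Sepharose 4B-tyrosine-p-aminobenzoic acid affinity column eluted with 1 M NaCl, 5 mM phosphate, pH 7.0. Catechol oxidation was read as the rise in A420, in duplicate, corrected for non-enzymatic change. Ki and inhibition type came from Lineweaver–Burk 1/V vs 1/[S] plots at two inhibitor levels (0.01–0.20 mM).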
In the case of `Cc1ccc(NC(=S)Nc2ccc3c(c2)S(=O)(=O)NC3=O)cc1`, the Kic was 9.96 µM.
On the same count and under the same terms, the same measure for `O=C1NS(=O)(=O)c2cc(NC(=S)Nc3ccccc3)ccc21`: 10.7 µM; for `O=C1NS(=O)(=O)c2cc(NC(=S)Nc3ccccc3F)ccc21`: 4.23 µM; for `O=C1NS(=O)(=O)c2cc(NC(=S)Nc3cccc(Cl)c3)ccc21`: 28.3 µM.
Regarding `O=C(Nc1cccc([N+](=O)[O-])c1)Nc1ccc2c(c1)S(=O)(=O)NC2=O`, the Kic was determined as 16.9 µM.
On the same count and under the same terms, the same measure for `Nc1ccc2c(c1)S(=O)(=O)NC2=O`: 13.6 µM.
The same measure, in the same setting: the same measure for `O=C1NS(=O)(=O)c2cc(NC(=S)Nc3ccc(Cl)cc3Cl)ccc21`: 10.1 µM; for `O=C(Nc1ccc(F)cc1)Nc1ccc2c(c1)S(=O)(=O)NC2=O`: 15.6 µM; for `O=C(Nc1ccc2c(c1)S(=O)(=O)NC2=O)Nc1ccccc1F`: 35.1 µM.
The same measure, in the same setting: the same measure for `O=C1NS(=O)(=O)c2cc(NC(=S)Nc3cccc(I)c3)ccc21`: 3.95 µM.
Compound `O=C1NS(=O)(=O)c2cc(NC(=S)Nc3cccc(F)c3)ccc21` returned a Kic of 11.1 µM.
On the same count and under the same terms, the same measure for `O=C1NS(=O)(=O)c2cc(NC(=S)Nc3ccc([N+](=O)[O-])cc3)ccc21`: 19.5 µM.
Still for that read-out and setting: as for `O=C(Nc1cccc(F)c1)Nc1ccc2c(c1)S(=O)(=O)NC2=O`, the figure is 12.1 µM; as for `O=C(Nc1cccc(Cl)c1)Nc1ccc2c(c1)S(=O)(=O)NC2=O`, 5.85 µM; as for `COc1ccc(NC(=O)Nc2ccc3c(c2)S(=O)(=O)NC3=O)cc1`, 16.6 µM.
Same read-out and setting: as for `O=C1NS(=O)(=O)c2cc(NC(=S)Nc3ccc(F)cc3)ccc21`, the figure is 14.8 µM; as for `O=C(Nc1ccccc1)Nc1ccc2c(c1)S(=O)(=O)NC2=O`, 13.4 µM; as for `COc1ccc(NC(=S)Nc2ccc3c(c2)S(=O)(=O)NC3=O)cc1`, 9.81 µM.
For the compound `COc1cccc(NC(=O)Nc2ccc3c(c2)S(=O)(=O)NC3=O)c1`, the Kic was determined as 14.1 µM.
The same measure, in the same setting: as for `O=C1NS(=O)(=O)c2cc(NC(=S)Nc3cc(Cl)cc(Cl)c3)ccc21`, the figure is 13.7 µM; as for `O=C(Nc1ccc(Cl)c(Cl)c1)Nc1ccc2c(c1)S(=O)(=O)NC2=O`, 14.9 µM; as for `O=C(Nc1ccc([N+](=O)[O-])cc1)Nc1ccc2c(c1)S(=O)(=O)NC2=O`, 22 µM.
The compound `Cc1ccc(NC(=O)Nc2ccc3c(c2)S(=O)(=O)NC3=O)cc1` had a Kic of 16.2 µM.
Same read-out and setting: the same measure for `O=C(Nc1ccc(Cl)cc1)Nc1ccc2c(c1)S(=O)(=O)NC2=O`: 40.2 µM.

In general, IC50 refers to the midpoint of a concentration-inhibition curve. High values mean lower potency, low ones higher potency. One may read the Ki as the equilibrium dissociation constant of an inhibitor or competing ligand from its target. Lower therefore signals a stronger hold on the target.
